From ChEMBL document CHEMBL3352472, “Discovery of 4-aryl-7-hydroxyindoline-based P2Y1 antagonists as novel antiplatelet agents” (J Med Chem, 2014)
The source made the active and inactive calls. The rule behind the calls is not given here.

Tests used:
Oryctolagus cuniculus [1] = test: Induction of bleeding time in rabbit model of electrically-induced carotid artery thrombosis at 80% antithrombotic dose administered 30 mins before electrical stimulation (reference value: 1 +/- 0.05); format: organism-based; conditions: in vivo, 0.5 h
Oryctolagus cuniculus [2] = test: Antithrombotic activity in rabbit model of electrically-induced carotid artery thrombosis assessed as reduction in thrombus formation dosed 30 mins before electrical stimulation; format: functional, organism-based
[3] = Metabolic stability in human liver microsomes assessed as compound remaining at 0.5 uM after 10 mins; format: ADME; conditions: read-out: Stability
Outline: (§1)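 Compound at 0.5 μM incubated 10 min with 1 mg/mL human, rat or mouse liver microsomes; percentage of parent remaining reported.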

P2Y purinoceptor 1 [4] = target: T1, P2Y purinoceptor 1 (Homo sapiens, UniProt P47900); test: Antagonist activity at P2Y1 receptor in washed human platelets assessed as 1 uM 2-methylthio-ADP-induced calcium flux by FLIPR assay; format: functional
[5] = Metabolic stability in rat liver microsomes assessed as compound remaining at 0.5 uM after 10 mins; format: ADME; conditions: read-out: Stability; outline: as §1
[6] = Metabolic stability in mouse liver microsomes assessed as compound remaining at 0.5 uM after 10 mins; format: ADME; conditions: read-out: Stability; outline: as §1
[7] = Oral bioavailability in rat at 0.5 mg/kg by cassette dosing method; format: ADME, organism-based; conditions: in vivo
[8] = Clearance in rat at 0.5 mg/kg by cassette dosing method; format: ADME, organism-based; design: dose 0.5 mg/kg; conditions: in vivo
[9] = Volume of distribution at steady state in rat at 0.5 mg/kg by cassette dosing method; format: ADME, organism-based; design: dose 0.5 mg/kg; conditions: in vivo, read-out: Vdss
P2Y purinoceptor 1 [10] = target: T1, P2Y purinoceptor 1; test: Antagonist activity at P2Y1 receptor in platelet-enriched human plasma assessed as 10 uM ADP-induced platelet aggregation at 40 uM preincubated for 1 min followed by ADP induction measured at 5 mins by aggregometric analysis; format: cell-free
hERG (KCNH2) = hERG (KCNH2) (Homo sapiens, UniProt Q12809); test: Inhibition of human ERG at 1 uM by patch clamp assay
Chain of hERG (KCNH2) (Q12809 whole entry): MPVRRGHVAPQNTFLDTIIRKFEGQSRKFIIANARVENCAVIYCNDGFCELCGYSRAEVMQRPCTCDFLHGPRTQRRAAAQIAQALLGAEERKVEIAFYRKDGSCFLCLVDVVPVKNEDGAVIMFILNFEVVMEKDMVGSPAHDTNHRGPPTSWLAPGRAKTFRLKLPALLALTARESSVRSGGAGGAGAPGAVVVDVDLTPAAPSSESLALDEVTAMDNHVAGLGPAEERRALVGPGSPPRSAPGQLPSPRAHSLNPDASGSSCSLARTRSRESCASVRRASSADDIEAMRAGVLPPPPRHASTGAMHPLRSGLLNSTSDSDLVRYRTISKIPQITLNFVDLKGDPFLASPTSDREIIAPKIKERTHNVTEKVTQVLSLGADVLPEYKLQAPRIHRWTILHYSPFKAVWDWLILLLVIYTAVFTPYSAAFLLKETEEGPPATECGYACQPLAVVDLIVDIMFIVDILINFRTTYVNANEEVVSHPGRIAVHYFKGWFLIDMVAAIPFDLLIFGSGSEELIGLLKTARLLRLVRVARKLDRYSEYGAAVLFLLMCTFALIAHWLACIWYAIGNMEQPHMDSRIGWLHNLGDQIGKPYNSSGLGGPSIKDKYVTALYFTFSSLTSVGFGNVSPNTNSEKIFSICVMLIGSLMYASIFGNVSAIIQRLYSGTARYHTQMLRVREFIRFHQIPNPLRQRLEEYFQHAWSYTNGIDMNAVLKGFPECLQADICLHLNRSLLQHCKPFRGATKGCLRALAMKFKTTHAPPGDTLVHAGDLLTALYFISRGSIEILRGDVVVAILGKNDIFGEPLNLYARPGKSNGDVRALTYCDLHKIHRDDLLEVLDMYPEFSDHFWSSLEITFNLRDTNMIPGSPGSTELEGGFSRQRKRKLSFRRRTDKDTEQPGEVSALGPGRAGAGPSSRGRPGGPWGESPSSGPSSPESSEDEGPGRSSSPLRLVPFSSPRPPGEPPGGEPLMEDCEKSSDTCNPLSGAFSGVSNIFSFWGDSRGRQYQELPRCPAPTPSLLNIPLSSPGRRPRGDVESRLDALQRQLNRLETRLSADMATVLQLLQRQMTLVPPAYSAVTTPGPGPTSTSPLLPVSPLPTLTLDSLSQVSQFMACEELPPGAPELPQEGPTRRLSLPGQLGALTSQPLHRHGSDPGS

T1 sequence (P47900 whole entry): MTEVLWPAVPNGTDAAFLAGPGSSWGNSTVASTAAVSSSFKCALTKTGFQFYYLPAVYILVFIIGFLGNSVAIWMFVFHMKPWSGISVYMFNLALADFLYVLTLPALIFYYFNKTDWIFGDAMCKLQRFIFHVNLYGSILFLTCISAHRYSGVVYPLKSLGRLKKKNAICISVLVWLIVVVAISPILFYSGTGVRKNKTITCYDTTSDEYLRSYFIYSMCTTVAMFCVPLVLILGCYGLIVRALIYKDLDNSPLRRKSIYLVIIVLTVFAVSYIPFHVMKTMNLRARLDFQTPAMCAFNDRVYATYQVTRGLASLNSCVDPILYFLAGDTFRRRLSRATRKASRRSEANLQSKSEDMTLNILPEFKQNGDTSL

SMILES | remaining at 10 min, 0.5 µM [3] | IC50 (P2Y purinoceptor 1 [4]) | remaining at 10 min, 0.5 µM [5] | remaining at 10 min, 0.5 µM [6] | further results
CC(=O)Oc1cc2c(s1)CCN(C(C(=O)C1CC1)c1ccccc1F)C2 (stereo not given) | – | – | – | – | fold change (FC) (Oryctolagus cuniculus [1]): 6; inhibition (Oryctolagus cuniculus [2]): Active
CC1(C)CN(c2ccccc2NC(=O)Nc2nc3ccc(Cl)nc3s2)c2c(O)ccc(Cl)c21 | – | 0.14 nM | – | – | –
CC1(C)CN(c2ccccc2NC(=O)Nc2ccc(OC(F)(F)F)cc2)c2c(O)ccc(Cl)c21 | 66% | 0.39 nM | 57% | 58% | –
CC1(C)CN(c2ccccc2NC(=O)Nc2ccc(OC(F)(F)F)cc2)c2c(O)cc(F)c(-c3ccc(Cl)s3)c21 | 92% | 2.3 nM | 79% | 88% | –
CCOC(=O)C1(C)CN(c2ccccc2NC(=O)Nc2nc3ccc(Cl)nc3s2)c2c(O)ccc(Cl)c21 (stereo not given) | 47% | 0.05 nM | 14% | 54% | –
CC1(CC(F)(F)F)CN(c2ccccc2NC(=O)Nc2ccc(OC(F)(F)F)cc2)c2c(O)ccc(Cl)c21 (stereo not given) | 79% | 1.96 nM | 58% | 66% | –
CC(C)CN1CCCC1c1ccc(NC(=O)Nc2ccccc2N2CC(C)(C)c3c(-c4ccc(F)cc4)ccc(O)c32)cc1 (stereo not given) | 58% | 0.02 nM | 39% | 53% | bioavailability [7]: 4%; clearance [8]: 34 mL/min/kg; Vd [9]: 9.8 L/kg
CNC(=O)C1(C)CN(c2ccccc2NC(=O)Nc2nc3ccc(F)cc3s2)c2c(O)ccc(Cl)c21 (stereo not given) | 16% | – | 5% | 16% | inhibition (P2Y purinoceptor 1 [10]): 46%
CC(C)(C)CN1CCC2(CC1)CN(c1ccccc1NC(=O)Nc1nc3ccc(Cl)nc3s1)c1c(O)ccc(Cl)c12 | – | – | – | 84% | clearance [8]: 10.4 mL/min/kg; Vd [9]: 5.4 L/kg; inhibition at 1 µM (hERG (KCNH2)): 57%
CC1(C)CN(c2ccccc2NC(=O)Nc2ccc(OC(F)(F)F)cc2)c2c(O)cc(F)c(-c3cc(F)nc(F)c3)c21 | 75% | 0.47 nM | 80% | 75% | –
CCOC(=O)C1(C)CN(c2ccccc2NC(=O)Nc2ccc(OC(F)(F)F)cc2)c2c(O)ccc(Cl)c21 (stereo not given) | – | 0.09 nM | – | – | –
CC(C)(C)CN1CCCC1c1ccc(NC(=O)Nc2ccccc2N2CC(C)(C)c3c(-c4ccc(F)cc4)ccc(O)c32)cc1 (stereo not given) | 45% | 0.04 nM | 34% | 52% | –
COC(=O)[C@H](c1ccccc1Cl)N1CCc2sccc2C1 [CLOPIDOGREL] | – | – | – | – | fold change (FC) (Oryctolagus cuniculus [1]): 6; inhibition (Oryctolagus cuniculus [2]): Active
CC(C)(C)CN1CCC2(CC1)CN(c1ccccc1NC(=O)Nc1ccc(OC(F)(F)F)cc1)c1c(O)cc(F)c(-c3ccc(F)cc3)c12 | 81% | 0.09 nM | 80% | 67% | bioavailability [7]: 17%; clearance [8]: 4.2 mL/min/kg; Vd [9]: 1 L/kg
CC1(C(=O)O)CN(c2ccccc2NC(=O)Nc2nc3ccc(Cl)nc3s2)c2c(O)ccc(Cl)c21 (stereo not given) | – | – | – | – | inhibition (P2Y purinoceptor 1 [10]): 90%
CC1(CO)CN(c2ccccc2NC(=O)Nc2nc3ccc(Cl)nc3s2)c2c(O)ccc(Cl)c21 (stereo not given) | – | – | – | – | inhibition (P2Y purinoceptor 1 [10]): 72%
CC1(C)CN(c2ccccc2NC(=O)Nc2ccc(OC(F)(F)F)cc2)c2c(O)cc(F)c(-c3ccc(C(F)(F)F)nc3)c21 | 68% | 0.51 nM | 69% | 73% | –
CC1(C)CN(c2ccccc2NC(=O)Nc2ccc(OC(F)(F)F)cc2)c2c(O)cc(F)c(-c3ncc(F)cn3)c21 | 41% | 0.3 nM | 61% | 42% | –
Cc1nc(NC(=O)Nc2ccccc2N2CC(C)(C)c3c(-c4ccc(F)cc4)ccc(O)c32)cs1 | 95% | 0.08 nM | 55% | 52% | –
CC1(C)CN(c2ccccc2NC(=O)Nc2ccc(OC(F)(F)F)cc2)c2c(O)cc(F)c(-c3cnc(Cl)cn3)c21 | 77% | – | 83% | 67% | –
CC1(C)CN(c2ccccc2NC(=O)Nc2ccc(OC(F)(F)F)cc2)c2c(O)cc(F)c(-c3ccc(C(F)(F)F)cn3)c21 | 100% | 0.57 nM | 97% | 65% | –
CC1(C)CN(c2ccccc2NC(=O)Nc2nc3ccc(Cl)nc3s2)c2c(O)ccc(-c3ccc(F)cc3)c21 | 75% | 0.13 nM | 74% | 65% | –
CC1(C)CN(c2ccccc2NC(=O)Nc2csc(Cl)n2)c2c(O)ccc(-c3ccc(F)cc3)c21 | 80% | 0.03 nM | 0% | 75% | –
CC(C)(C)CN1CCC2(CC1)CN(c1ccccc1NC(=O)Nc1ccc(OC(F)(F)F)cc1)c1c(O)cc(F)c(-c3ccc(Cl)cc3)c12 | 78% | 0.16 nM | 72% | 74% | bioavailability [7]: 15%; clearance [8]: 3.7 mL/min/kg; Vd [9]: 1.3 L/kg

More lines, main results first:

remaining at 10 min, 0.5 µM [3] | IC50 (P2Y purinoceptor 1 [4]) | remaining at 10 min, 0.5 µM [5] | remaining at 10 min, 0.5 µM [6] | SMILES | further results
73% | 0.23 nM | 84% | 77% | CC1(C)CN(c2ccccc2NC(=O)Nc2ccc(OC(F)(F)F)cc2)c2c(O)cc(F)c(-c3ccc(F)cc3)c21 | –
88% | – | 100% | 80% | CC1(C)CN(c2ccccc2NC(=O)Nc2ccc(OC(F)(F)F)cc2)c2c(O)c(F)cc(-c3ccc(Cl)cc3)c21 | –
87% | 0.33 nM | 89% | 83% | CC1(C)CN(c2ccccc2NC(=O)Nc2ccc(OC(F)(F)F)cc2)c2c(O)ccc(-c3ccc(F)cc3)c21 | –
90% | 1.8 nM | 81% | 66% | CC1(C)CN(c2ccccc2NC(=O)Nc2ccc(OC(F)(F)F)cc2)c2c(O)ccc(-c3ccc(F)c(F)c3)c21 | –
81% | 0.52 nM | 72% | 79% | CC1(C)CN(c2ccccc2NC(=O)Nc2ccc(OC(F)(F)F)cc2)c2c(O)ccc(-c3ccc(F)cc3F)c21 | –
67% | 0.15 nM | 59% | 56% | CC1(C)CN(c2ccccc2NC(=O)Nc2ccc(OC(F)(F)F)cc2)c2c(O)ccc(-c3cccc(F)c3)c21 | –
96% | 1.51 nM | 94% | 89% | CC1(C)CN(c2ccccc2NC(=O)Nc2ccc(OC(F)(F)F)cc2)c2c(O)ccc(-c3ccc(C(F)(F)F)cc3)c21 | –
80% | 0.45 nM | 71% | 66% | CC1(C)CN(c2ccccc2NC(=O)Nc2ccc(OC(F)(F)F)cc2)c2c(O)c(F)cc(-c3ccc(F)cc3)c21 | –
84% | 0.13 nM | 83% | 78% | CC1(C)CN(c2ccccc2NC(=O)Nc2ccc(OC(F)(F)F)cc2)c2c(O)ccc(-c3ccc(Cl)cc3)c21 | –
76% | 0.37 nM | 67% | 48% | CC1(C)CN(c2ccccc2NC(=O)Nc2ccc(OC(F)(F)F)cc2)c2c(O)ccc(-c3ccccc3)c21 | –
62% | 0.37 nM | 54% | 48% | CC1(C)CN(c2ccccc2NC(=O)Nc2ccc(OC(F)(F)F)cc2)c2c(O)ccc(-c3ccccc3F)c21 | –
63% | 0.57 nM | 59% | 64% | CC1(C)CN(c2ccccc2NC(=O)Nc2ccc(OC(F)(F)F)cc2)c2c(O)ccc(-c3cc(F)cc(F)c3)c21 | –
